Screening results: PubChem BioAssay, Broad Institute
CAL PDZ FP-1: CAL PDZ peptide-binding inhibitors, primary screen, biochemical, fluorescence polarization, Cer-tagged CAL PDZ, HTS. Golgi-associated PDZ and coiled-coil motif-containing protein (Homo sapiens), Q9HD26. purified CAL PDZ, TMR-peptide fluorescence polarization, 1 h. inhibition, % at 20 µM. hit rate 0.02% among 330,000. AID 504414, 2011;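 active means highest replicate inhibition of at least 40%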;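 further: plate controls were DMSO neutral control wells for no effect and unlabeled competitor peptide control wells for full effect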
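Material: tagged CAL PDZ protein CerCALP, purified; buffer or medium: sodium phosphate/NaCl buffer pH 7.4 with TCEP, IgG, Thesit; also added: fluorescent TMR peptide probe; schedule: 1 h incubation at room temperature before polarization reading; technique: fluorescence polarization from S- and P-plane intensities, G-factor corrected; control set: unlabelled peptide and DMSO controls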
DENV2 CPE rescue: inhibitors of DENV2 cytopathic effect, primary screen, cell-based, plate reader, single concentration | AID 651640, 2012 | hit rate 1.7% among 350,000 | DENV2-infected cells, cytopathic effect rescue | CPE inhibition, % at 9.99 µM; in the data active means CPE inhibition above about 20%, passing the limit was not always enough; inconclusive means no clear call, values can overlap the other calls; tested in BHK-21 cells;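 further: 0% = median of neutral control wells and 100% = median of positive control wells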
SIRT5 inh: SIRT5 desuccinylase inhibitors, primary screen, biochemical, fluorescence imaging, single point, set 5; inhibition, % at 15 µM; NAD-dependent protein deacylase sirtuin-5, mitochondrial (Homo sapiens), Q9NXA8; Purified SirT5, succinyl-peptide AMC, trypsin-coupled fluorescence; hit rate 1.1% among 330,000; in the data active means inhibition above about 15%; inconclusive means no clear call, values can overlap the other calls
Target sequence (Q9NXA8 whole entry, looked up): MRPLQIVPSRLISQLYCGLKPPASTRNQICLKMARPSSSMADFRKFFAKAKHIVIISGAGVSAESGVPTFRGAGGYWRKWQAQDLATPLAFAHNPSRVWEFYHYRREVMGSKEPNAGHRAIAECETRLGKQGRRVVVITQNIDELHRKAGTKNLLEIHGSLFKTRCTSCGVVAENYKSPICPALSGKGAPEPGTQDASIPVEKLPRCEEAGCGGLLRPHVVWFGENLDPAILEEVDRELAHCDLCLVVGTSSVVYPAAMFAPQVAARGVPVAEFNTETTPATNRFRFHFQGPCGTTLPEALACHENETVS
CAL PDZ FP-2: untagged CAL PDZ binding inhibitors, primary screen, biochemical, fluorescence polarization, HTS; Golgi-associated PDZ and coiled-coil motif-containing protein (Homo sapiens), Q9HD26; purified CAL PDZ, TMR-peptide fluorescence polarization, 1 h; inhibition, % at 24.9 µM; hit rate 0.92% among 300,000; AID 602252, 2012;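 active means mean inhibition of at least 30% with at least half of replicates also reaching 30%; inconclusive means no clear call, values can overlap the other calls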;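 further: 0% = DMSO neutral control and 100% = excess unlabeled competitor peptide PRC23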
S100A4 inh HTS: inhibitors of S100A4-myosin IIA peptide binding, primary screen, biochemical, fluorescence polarization, TAMRA-MyoIIA peptide. Protein S100-A4 (Homo sapiens), P26447. inhibition, % at 10.7 µM. hit rate 0.14% among 360,000;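 active means mean inhibition of at least 70% across replicates, with every replicate also reaching that level; inconclusive means mean inhibition reaches 70% but some replicates fall short; inactive means mean inhibition below 70%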
Target sequence (P26447 whole entry, looked up): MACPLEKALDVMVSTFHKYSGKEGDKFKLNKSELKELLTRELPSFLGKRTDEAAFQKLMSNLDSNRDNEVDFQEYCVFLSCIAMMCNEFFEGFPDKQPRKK
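Material: human S100A4 monomer with TAMRA-labelled myosin IIA peptide; buffer or medium: HEPES pH 7.2 with CaCl2, KCl, NaCl, DTT, Triton; compound dosing: one concentration per compound; schedule: 5 min incubation before reading; benchmarks: neutral control DMSO, positive control TFP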
ERAP1 inh: human ERAP1 aminopeptidase inhibitors, primary screen, biochemical, single point, plate reader; recombinant ERAP1, Leu-AMC fluorescence, 60 min; inhibition, % at 10.7 µM; hit rate 0.15% among 340,000;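 active means mean replicate inhibition of at least 30%, or all replicates individually reaching that 30% level; inactive means mean below 30% and not every replicate reaching it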;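 further: 0% = neutral control wells and 100% = L-leucinethiol positive control wells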
* marks the source's active call; other numbers are inactive results; ? = inconclusive; · = no result shown. An excerpt weighted towards active compounds, which were near 2.9% of everything screened.

SMILES | CAL PDZ FP-1 | DENV2 CPE rescue | SIRT5 inh | CAL PDZ FP-2 | S100A4 inh HTS | ERAP1 inh
CC(=O)OC1CCC2(C)C(CCC3C2CC(=NO)C2(C)C(C(C)OC(C)=O)CCC32)C1 (centres undefined) | -0.2 | -0.4 | 1.8 | 2.3 | -2.8 | -0.2
O=C(NNC(=S)NC(=O)c1cccs1)c1cccnc1 | -15.3 | 19.5 | 17.3* | 3.9 | -17.7 | 6.1
C[C@H]1CN([C@@H](C)CO)S(=O)(=O)c2ccc(C#CC3CC3)cc2O[C@H]1CN(C)Cc1ccc(F)cc1 | · | -5.5 | 13.2 | · | 2.8 | 0.6
CCC(=O)N1CC[C@@H]2[C@H]1c1cc(C#Cc3cccc(F)c3)ccc1N(C)[C@H]2CO | · | 127.1* | -1.9 | · | -25.2 | 0.1
C[C@@H]1CN([C@H](C)CO)C(=O)c2cc(NC(=O)Cn3cnnn3)ccc2O[C@H]1CN(C)S(=O)(=O)c1ccc(Cl)cc1 | · | 0.5 | 2.9 | · | -11.4 | -5.4
COc1ccc(C#Cc2cnc3c(c2)C(=O)N([C@H](C)CO)C[C@@H](C)[C@H](CN(C)C(=O)CC2CC2)O3)cc1 | · | 1.2 | 1.0 | · | -1.6 | -0.3
C[C@H]1CN([C@@H](C)CO)S(=O)(=O)c2ccc(C#CC3CCCC3)cc2O[C@@H]1CN(C)C | · | -6.1 | 1.7 | · | 8.1 | -2.2
CN1C(=O)/C(=C/c2ccc(C(=O)Nc3ccc(O)cc3C(=O)O)cc2)SC1=S | -0.9 | -2.5 | 28.0* | 4.2 | -13.0 | 2.2
CCc1nc2ccc(C(=O)N3CCN(C(C)=O)CC3)cn2c1N(CC)C(=O)NCCc1ccccc1 | · | -13.6 | -1.8 | · | -6.1 | -4.8
COc1ccc(-c2ccc3c(c2)[C@H]2[C@H](CCN2C(=O)c2ccccc2F)[C@H](CO)N3C)cc1 | · | 7.0 | · | · | · | ·
O=[N+]([O-])c1ccc(Sc2nnnn2-c2ccccc2)c(Cl)c1 | · | · | · | 0.9 | · | ·
CN(C)CCC=C1c2ccccc2CCc2ccccc21 | -0.3 | 1.3 | -1.7 | -4.6 | -8.4 | -0.4
COc1ccc(-c2ccccc2)cc1NC(=O)C1(C)CCN1C(=O)C(C)C (centres undefined) | · | -9.0 | 22.0* | · | 3.8 | 3.5
C[C@@H]1CN([C@H](C)CO)C(=O)c2cc(N(C)C)ccc2O[C@H]1CN(C)S(=O)(=O)c1ccccc1 | · | 1.1 | 32.5* | · | -5.0 | 4.0
O=C(CSc1ncccc1C(=O)O)NC1CCCCCCC1 | -0.7 | 6.2 | -0.8 | 60.0* | 2.5 | 2.4
COc1ccccc1C(=O)COC(=O)CCCN=C1NS(=O)(=O)c2ccccc21 | -1.0 | -2.5 | -1.3 | 2.8 | -4.7 | -0.2
CCN(C[C@@H]1[C@@H](c2ccccc2)[C@H](CO)N1C(=O)C1CC1)C(=O)NC1CCCC1 | · | -15.3 | 32.0* | · | 9.7 | -1.5
S=C1N(c2ccccc2)C(c2ccc(Br)cc2)N2CCCN12 (centres undefined) | 0.1 | 42.0* | 1.0 | -1.3 | 1.8 | 0.9
CC1CCc2c(N3CCC(O)CC3)c(F)cc3c(=O)c(C(=O)O)cn1c23 (centres undefined) | -0.8 | -4.2 | -1.4 | -5.8 | 1.7 | -0.2
COc1ccccc1CN1CC(C(=O)NCc2nccn2C)CCC1=O (centres undefined) | 0.1 | 31.1* | -4.5 | -1.0 | 5.2 | 1.2
Cc1cccc(NC(=S)N(CCCN2CCOCC2)Cc2cn(C)c3ccccc23)c1 | -0.3 | · | · | 1.3 | · | ·
C[C@@H]1CN([C@H](C)CO)C(=O)c2cccc(NC(=O)Nc3ccc4c(c3)OCO4)c2O[C@@H]1CN(C)S(=O)(=O)c1cn(C)cn1 | · | -10.8 | 16.2* | · | -16.8 | -1.5
Cn1c(=O)c2[nH]c(NN=Cc3ccccc3)nc2n(C)c1=O | 1.3 | 6.8 | · | 94.3* | 0.8 | -1.6
CC(=O)c1cccc(NC(=O)c2ccc(NC(=O)CCS(=O)(=O)c3cccs3)cc2)c1 | -0.7 | 27.9* | 1.1 | -1.8 | 1.3 | -4.6
COc1ccc(CCN2CC(C(=O)N(C)CCn3nc(C)cc3C)CCC2=O)cc1 (centres undefined) | -0.8 | 0.3 | -0.3 | · | 0.8 | -2.7
